The text below walks through data of ChEMBL document CHEMBL2029242 (J Med Chem, 2012).

For one data set, the system named is Mus musculus. In words: Inhibition of BRAF V600E mutant-mediated MEK phosphorylation in human COLO205 cells xenografted in athymic nude mouse at 55 mg/kg, po after 10 hrs. Format: functional. The conditions noted are these: COLO 205, 10 h. In short, it runs like this:
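Mice bearing Colo-205 xenografts got one oral dose in 22% HPβCD; vehicle controls were run. Tumors were collected at time points over 24 h and lysed. pMEK and total MEK in the lysates were measured by immunoblotting and ELISA, and pMEK was normalized to total MEK.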
For orientation: Xenograft models place foreign cells or tissue in a host animal.

A short description of data set [1]: Stability in rat liver microsomes assessed as compound remaining at 1 uM after 60 mins. It is filed as ADME, Microsome. Conditions: read-out: Stability. In short, it runs like this:
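Pooled liver microsomes (0.5 mg/mL) were premixed with 0.1 M phosphate buffer pH 7.4, 6.5 mM MgCl2 and test compound (1 μM final, 0.2% DMSO). NADPH (1 mM) started the reaction at 37 °C, in duplicate. Minus-NADPH and testosterone controls were included. Aliquots were taken at 0, 5, 15, 30 and 60 min and quenched in acetonitrile containing internal standard.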

A short description of data set [2]: Half life in human liver microsomes. It is filed as ADME, Microsome. In short, it runs like this: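 Pooled liver microsomes (0.5 mg/mL) in 0.1 M phosphate pH 7.4 with 6.5 mM MgCl2 and compound at 1 μM (0.2% DMSO). NADPH (1 mM) started the reaction at 37 °C, with minus-NADPH and testosterone controls. Aliquots taken at 0, 5, 15, 30 and 60 min were quenched in acetonitrile; duplicates.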

Data set [3] in a line: Volume of distribution in Cynomolgus monkey at 1 mg/kg, iv and 10 mg/kg, po. Conditions: in vivo. It is filed as ADME, organism-based, Macaca fascicularis. The method in brief:
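Male non-naive cynomolgus monkeys (2.6–3.4 kg) and beagle dogs (10.3–11.9 kg), n = 3 each, were dosed in a crossover design with a ≥7-day washout. Doses were 10 mg/kg by nasogastric gavage and 1 mg/kg as a saphenous iv bolus, both free base in 22% HPβCD. Animals were fasted overnight until about 4 h post dose. Femoral plasma was sampled from predose to 24 h and analyzed by LC-MS/MS. Parameters came from noncompartmental analysis; mean ± SD reported.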

The next data set concerns the target Cytochrome P450 2C9 (Homo sapiens, UniProt P11712). In words: Inhibition of human CYP2C9. It is filed as ADME. In short, it runs like this:
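Pooled human liver microsomes (0.25 mg/mL) with NADPH (1 mM) and five pooled probe substrates (testosterone, diclofenac, dextromethorphan, mephenytoin, phenacetin). Test compound ran at eight concentrations, 0.31−40 μM, 20 min at 37 °C, with pooled control inhibitors in parallel. Isoform-specific metabolites were measured by LC-MS/MS.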

A value given as a limit tells only on which side of the number the result lay.

Chain of Cytochrome P450 2C9 (P11712 whole entry, canonical isoform): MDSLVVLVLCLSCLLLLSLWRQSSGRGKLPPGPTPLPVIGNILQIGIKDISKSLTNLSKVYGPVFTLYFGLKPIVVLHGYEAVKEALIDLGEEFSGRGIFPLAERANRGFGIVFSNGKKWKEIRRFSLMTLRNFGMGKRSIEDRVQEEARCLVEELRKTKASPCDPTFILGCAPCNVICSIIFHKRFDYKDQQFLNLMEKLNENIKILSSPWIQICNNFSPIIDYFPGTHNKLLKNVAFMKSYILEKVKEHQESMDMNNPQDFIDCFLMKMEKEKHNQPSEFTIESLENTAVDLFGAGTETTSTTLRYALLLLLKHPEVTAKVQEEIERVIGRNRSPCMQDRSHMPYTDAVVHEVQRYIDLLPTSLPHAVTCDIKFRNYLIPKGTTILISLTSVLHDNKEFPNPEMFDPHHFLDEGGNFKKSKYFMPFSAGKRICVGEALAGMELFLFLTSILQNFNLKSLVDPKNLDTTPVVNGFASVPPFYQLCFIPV

In general, inhibition in vivo refers to the change of the read-out against control, counted positive when it falls. A word on the half-life: it is the time in which the quantity being followed falls by half. Broadly, the IC50 is the concentration that gives 50% inhibition. Regarding `COc1cc2ncnc(Oc3cccc(NC(=O)Nc4cc(C(C)(C)C(F)(F)F)on4)c3)c2cc1OC` [CEP-32496], the inhibition in vivo at 55 mg/kg in the data set on Mus musculus is 57%. In data set [1], the remaining at 1 h, 1 µM stood at 81%. Further, in data set [2], the half-life is greater than 1 h. Also, the Vd in data set [3] was determined as 2.5 L/kg. On Cytochrome P450 2C9, the IC50 was greater than 10 µM.
